Assay results as given in ChEMBL document CHEMBL1149415, “Discovery and structure-activity relationship of antagonists of B-cell lymphoma 2 family proteins with chemopotentiation activity in vitro and in vivo” (J Med Chem, 2006).

What was measured:
[1] = target: T1, Bcl-2-like protein 1 (Homo sapiens, UniProt Q07817); test: Binding affinity to Bcl-XL by fluorescence polarization assay
[2] = target: T1, Bcl-2-like protein 1; test: Binding affinity to Bcl-XL in 1% human serum by fluorescence polarization assay
[3] = target: Apoptosis regulator Bcl-2 (Homo sapiens, UniProt P10415); test: Binding affinity to Bcl2 by fluorescence polarization assay
Chain of Apoptosis regulator Bcl-2 (P10415 whole entry): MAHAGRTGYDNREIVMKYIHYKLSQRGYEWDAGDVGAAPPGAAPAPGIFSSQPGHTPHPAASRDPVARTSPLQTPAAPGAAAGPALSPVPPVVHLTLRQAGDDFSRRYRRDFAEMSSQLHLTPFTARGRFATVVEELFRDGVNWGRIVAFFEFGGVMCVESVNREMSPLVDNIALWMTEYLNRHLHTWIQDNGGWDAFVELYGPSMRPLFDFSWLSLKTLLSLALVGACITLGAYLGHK

[4] = target: T1, Bcl-2-like protein 1; test: Activity towards mouse FL5.12 cell line transfected with Bcl-XL in presence of 3% fetal bovine serum; type: functional
Summary of the method: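 Bcl-XL-transfected murine FL5.12 (IL-3 dependent) grown in RPMI with 10% FBS and WEHI-3B conditioned medium as the IL-3 source. Switched to IL-3-depleted, FBS-free medium for 2 days. Then placed in gelatin assay medium (3.4 mg/mL bovine gelatin) or 3% FBS assay medium. Serial compound dilutions added for 24 h. Viability read by MTS or CellTiter-Glo; duplicate values per determination; EC50.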

[5] = target: T1, Bcl-2-like protein 1; test: Binding affinity to Bcl-XL in 10% human serum by fluorescence polarization assay
Summary of the method: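 Competitive fluorescence polarization: serial compound dilutions compete with 30 nM f-Bad peptide (FITC-labelled) for 60 nM Bcl-XL. Human serum at 10% added to the assay buffer. Duplicate values per determination; Ki calculated.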

[6] = target: Albumin (Homo sapiens, UniProt P02768); test: Binding affinity for human serum albumin domain III
Chain of Albumin (P02768 whole entry, the tested form may be a part): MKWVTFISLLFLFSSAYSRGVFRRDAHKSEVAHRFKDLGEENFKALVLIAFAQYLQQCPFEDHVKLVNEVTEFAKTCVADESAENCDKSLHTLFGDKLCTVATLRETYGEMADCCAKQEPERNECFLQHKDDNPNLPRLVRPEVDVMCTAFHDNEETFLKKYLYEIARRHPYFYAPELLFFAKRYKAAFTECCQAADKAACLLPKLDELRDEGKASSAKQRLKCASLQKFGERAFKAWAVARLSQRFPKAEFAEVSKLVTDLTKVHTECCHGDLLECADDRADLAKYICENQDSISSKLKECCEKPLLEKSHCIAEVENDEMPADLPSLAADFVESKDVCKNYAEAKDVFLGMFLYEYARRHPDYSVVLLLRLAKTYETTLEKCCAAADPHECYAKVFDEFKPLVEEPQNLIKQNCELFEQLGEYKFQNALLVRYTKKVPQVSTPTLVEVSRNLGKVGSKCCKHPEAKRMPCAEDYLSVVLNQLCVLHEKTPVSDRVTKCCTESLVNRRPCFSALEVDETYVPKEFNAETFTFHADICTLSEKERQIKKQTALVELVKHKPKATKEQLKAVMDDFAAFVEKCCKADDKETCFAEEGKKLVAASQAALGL

T1 sequence (Q07817 whole entry): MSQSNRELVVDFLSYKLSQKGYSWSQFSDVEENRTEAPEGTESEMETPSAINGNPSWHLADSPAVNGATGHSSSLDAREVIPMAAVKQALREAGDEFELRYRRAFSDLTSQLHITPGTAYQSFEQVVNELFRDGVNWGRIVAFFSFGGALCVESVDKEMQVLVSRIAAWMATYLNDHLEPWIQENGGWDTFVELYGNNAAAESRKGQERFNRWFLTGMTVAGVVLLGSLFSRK

SMILES: O=C(NS(=O)(=O)c1ccc(NCCSc2ccccc2)c([N+](=O)[O-])c1)c1ccc(N2CCNCC2)cc1
- Ki [1]: 2520 nM
- Ki [2]: > 10000 nM

SMILES: COc1cc(CCN(C)C)ccc1-c1ccc(C(=O)NS(=O)(=O)c2ccc(NCCSc3ccccc3)c([N+](=O)[O-])c2)cc1
- Ki [1]: 665 nM
- Ki [2]: 998 nM
- Ki [3]: 3260 nM

SMILES: COc1cc(CCCO)ccc1-c1ccc(C(=O)NS(=O)(=O)c2ccc(NCCSc3ccccc3)c([N+](=O)[O-])c2)cc1
- Ki [1]: 21.5 nM
- Ki [2]: 2960 nM
- Ki [3]: 721 nM

SMILES: CN(C)C(=O)C[C@H](CSc1ccccc1)Nc1ccc(S(=O)(=O)NC(=O)c2ccc(N3CCC(C)(C)CC3)cc2)cc1[N+](=O)[O-]
- Ki [1]: 3.1 nM
- Ki [2]: 1790 nM
- Ki [3]: 75 nM
- EC50 [4]: 15000 nM

SMILES: COc1cc(CN(C)C)ccc1-c1ccc(C(=O)NS(=O)(=O)c2ccc(NCCSc3ccccc3)c([N+](=O)[O-])c2)cc1
- Ki [1]: 426 nM
- Ki [2]: 1000 nM
- Ki [3]: 4570 nM

SMILES: COc1cc(CCCN2CCOCC2)ccc1-c1ccc(C(=O)NS(=O)(=O)c2ccc(N[C@@H](CCN(C)C)CSc3ccccc3)c([N+](=O)[O-])c2)cc1
- Ki [1]: 250 nM
- Ki [2]: 1140 nM
- Ki [3]: 2160 nM
- EC50 [4]: 59200 nM

SMILES: CN(C)CC[C@@H](CSc1ccccc1)Nc1ccc(S(=O)(=O)NC(=O)c2ccc(N3CCC(C)(C)CC3)cc2)cc1[N+](=O)[O-]
- Ki [1]: 252 nM
- Ki [2]: 3850 nM
- Ki [3]: 1260 nM
- EC50 [4]: 16100 nM

SMILES: CN(C)CCC[C@H](CSc1ccccc1)Nc1ccc(S(=O)(=O)NC(=O)c2ccc(N3CCC(C)(C)CC3)cc2)cc1[N+](=O)[O-]
- Ki [1]: 2.6 nM
- Ki [2]: 728 nM
- Ki [3]: 92.1 nM
- EC50 [4]: 14100 nM

SMILES: COc1cc(C(=O)N(C)C)ccc1-c1ccc(C(=O)NS(=O)(=O)c2ccc(NCCSc3ccccc3)c([N+](=O)[O-])c2)cc1
- Ki [1]: 471 nM
- Ki [2]: > 10000 nM
- Ki [3]: 1980 nM

SMILES: COc1cc(CCCN2CCOCC2)ccc1-c1ccc(C(=O)NS(=O)(=O)c2ccc(N[C@H](CCCCN(C)C)CSc3ccccc3)c([N+](=O)[O-])c2)cc1
- Ki [1]: < 0.5 nM
- Ki [2]: 215 nM
- Ki [3]: 58.8 nM
- EC50 [4]: 6000 nM

SMILES: COc1cc(CCCN2CCOCC2)ccc1-c1ccc(C(=O)NS(=O)(=O)c2ccc(NCCSc3ccccc3)c([N+](=O)[O-])c2)cc1
- Ki [1]: 10.4 nM
- Ki [2]: 580 nM
- Ki [3]: 402 nM
- Ki [5]: 4300 nM

SMILES: CC(=O)N1CCN(c2ccc(C(=O)NS(=O)(=O)c3ccc(NCCSc4ccccc4)c([N+](=O)[O-])c3)cc2)CC1
- Ki [1]: 894 nM
- Ki [2]: 2970 nM
- Ki [3]: > 10000 nM

SMILES: COc1cc(CCCN2CCOCC2)ccc1-c1ccc(C(=O)NS(=O)(=O)c2ccc(N[C@H](CCN(C)C)CSc3ccccc3)c([N+](=O)[O-])c2)cc1
- Ki [1]: < 0.5 nM
- Ki [2]: 148 nM
- Ki [3]: 116 nM
- EC50 [4]: 2080 nM
- Kd [6]: 94000 nM

SMILES: COc1cc(CCC(=O)N(C)C)ccc1-c1ccc(C(=O)NS(=O)(=O)c2ccc(NCCSc3ccccc3)c([N+](=O)[O-])c2)cc1
- Ki [1]: 38.9 nM
- Ki [2]: 1000 nM
- Ki [3]: 400 nM

SMILES: CC1(C)CCN(c2ccc(C(=O)NS(=O)(=O)c3ccc(NCCSc4ccccc4)c([N+](=O)[O-])c3)cc2)CC1
- Ki [1]: 19 nM
- Ki [2]: 652 nM
- Ki [3]: 192 nM

SMILES: COc1cc(CCCN2CCOCC2)ccc1-c1ccc(C(=O)NS(=O)(=O)c2ccc(N[C@@H](CSc3ccccc3)CC(=O)N(C)C)c([N+](=O)[O-])c2)cc1
- Ki [1]: 1.7 nM
- Ki [2]: 1000 nM
- Ki [3]: 121 nM
- EC50 [4]: 7630 nM
